Measured values from ChEMBL document CHEMBL3259642, “Design and synthesis of novel 2-phenyl-5-(1,3-diphenyl-1H-pyrazol-4-yl)-1,3,4-oxadiazoles as selective COX-2 inhibitors with potent anti-inflammatory activity” (Eur J Med Chem, 2014).

Legend:
[1] = target: T1, Prostaglandin G/H synthase 1 (Ovis aries, UniProt P05979); assay: Inhibition of ovine COX1 after 2 mins by EIA
T1 sequence (P05979 whole entry): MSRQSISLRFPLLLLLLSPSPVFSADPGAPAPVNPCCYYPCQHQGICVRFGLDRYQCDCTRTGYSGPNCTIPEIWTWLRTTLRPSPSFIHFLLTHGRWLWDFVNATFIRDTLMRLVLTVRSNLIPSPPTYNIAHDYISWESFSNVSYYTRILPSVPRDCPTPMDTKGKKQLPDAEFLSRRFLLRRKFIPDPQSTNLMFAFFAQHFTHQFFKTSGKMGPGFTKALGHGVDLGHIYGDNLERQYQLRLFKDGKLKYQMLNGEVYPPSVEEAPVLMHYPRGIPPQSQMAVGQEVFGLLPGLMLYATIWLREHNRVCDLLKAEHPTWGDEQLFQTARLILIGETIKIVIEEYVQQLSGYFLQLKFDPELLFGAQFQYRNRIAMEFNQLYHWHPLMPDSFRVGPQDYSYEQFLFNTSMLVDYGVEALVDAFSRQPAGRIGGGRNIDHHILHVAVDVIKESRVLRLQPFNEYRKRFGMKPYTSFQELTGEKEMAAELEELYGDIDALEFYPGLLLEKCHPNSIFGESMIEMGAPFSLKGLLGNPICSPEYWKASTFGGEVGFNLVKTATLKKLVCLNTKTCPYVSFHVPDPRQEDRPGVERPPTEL

[2] = Selectivity index, ratio of IC50 for ovine COX1 to IC50 for human recombinant COX2
Procedure, shortened: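 Fluorescent screening kit with ovine COX-1 or human recombinant COX-2, heme and ADHP substrate in 0.1 M Tris-HCl pH 8.0 with 5 mM EDTA and 2 mM phenol. Compounds in DMSO tested at 0.01-100, 5 min at 37 °C. Arachidonic acid added; reaction stopped with HCl after 2 min. Resorufin read at ex 535/em 590 nm. IC50 from triplicate concentration-inhibition curves; SI = COX-1 IC50/COX-2 IC50.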

[3] = target: T2, Prostaglandin G/H synthase 2 (Homo sapiens, UniProt P35354); assay: Inhibition of human recombinant COX2 after 2 mins by EIA
T2 sequence (P35354 whole entry): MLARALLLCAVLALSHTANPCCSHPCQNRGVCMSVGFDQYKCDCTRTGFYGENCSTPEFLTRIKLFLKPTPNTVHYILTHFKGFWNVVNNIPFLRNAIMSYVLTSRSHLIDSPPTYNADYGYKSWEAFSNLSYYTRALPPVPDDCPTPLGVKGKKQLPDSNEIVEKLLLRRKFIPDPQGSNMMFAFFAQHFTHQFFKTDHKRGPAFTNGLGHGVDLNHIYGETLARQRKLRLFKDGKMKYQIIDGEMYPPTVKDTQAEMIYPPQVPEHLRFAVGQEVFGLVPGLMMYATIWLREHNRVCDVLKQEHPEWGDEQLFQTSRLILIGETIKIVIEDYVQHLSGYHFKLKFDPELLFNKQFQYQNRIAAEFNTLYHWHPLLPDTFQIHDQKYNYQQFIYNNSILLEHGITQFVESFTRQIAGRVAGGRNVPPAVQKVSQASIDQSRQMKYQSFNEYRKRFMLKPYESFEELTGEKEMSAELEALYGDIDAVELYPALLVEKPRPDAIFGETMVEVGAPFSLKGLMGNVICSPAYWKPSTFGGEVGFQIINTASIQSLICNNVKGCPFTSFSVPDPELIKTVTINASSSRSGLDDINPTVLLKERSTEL

Rattus norvegicus [4] = assay: Antiinflammatory activity in po dosed albino rat assessed as inhibition of carrageenan-induced paw edema administered 1 hr prior challenge measured 2 hrs post challenge; assay type: functional
Procedure, shortened: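 Male Charles Foster albino rats, 150-200 g, n = 6 per group. Compounds suspended in 0.5% methyl cellulose, given orally at 50, 100 and 200 mg/kg; reference drugs at 25, 50 and 100 mg/kg. 1 h later, 0.2 mL of 1% carrageenan in 0.9% NaCl injected into the right hind paw.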

Mus musculus [5] = assay: Analgesic activity in mouse assessed as inhibition of acetic acid-induced writhing at 200 mg/kg, po administered 60 mins prior challenge measured for 5 to 10 mins post acetic acid challenge relative to control; assay type: functional
Procedure, shortened: (§1)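 Groups of 6 mice given saline, test compound (200 mg/kg) or aspirin (100 mg/kg) orally. 60 min later, 0.6% acetic acid injected i.p. Writhes per mouse counted between 5 and 10 min after injection. Percent inhibition of writhes calculated against the saline control group.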

Rattus norvegicus [6] = assay: Ulcerogenic activity in po dosed albino rat at 200 mg/kg, po administered intragastrically measured after 3 hrs; assay type: toxicity, organism-based; parameters: dose 200 mg/kg, route oral; details: in vivo
Procedure, shortened: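 Rats of 180-200 g, 6 per group, fasted 24 h, dosed intragastrically at 200 mg/kg. Killed 3 h later; stomachs opened along the lesser curvature. Each hemorrhagic lesion measured along its maximum length and ranked. Lesion lengths summed to give the ulcer index, reported as mean ± SEM.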

Mus musculus [7] = assay: Analgesic activity in mouse assessed as inhibition of acetic acid-induced writhing at 100 mg/kg, po administered 60 mins prior challenge measured for 5 to 10 mins post acetic acid challenge relative to control; assay type: functional; procedure, shortened: as §1

Row | SMILES | IC50 [1] [µM] | Ratio IC50 [2] | IC50 [3] [µM] | ED50 (Rattus norvegicus [4]) [mg/kg] | inhibition in vivo at 200 mg/kg (Mus musculus [5]) [%] | Activity (Rattus norvegicus [6]) | inhibition in vivo at 100 mg/kg (Mus musculus [7]) [%]
1 | Brc1ccc(-c2nn(-c3ccccc3)cc2-c2nnc(-c3ccccc3)o2)cc1 | > 100 | > 1 | > 100 | – | – | – | –
2 | Cc1ccc(-c2nn(-c3ccccc3)cc2-c2nnc(-c3ccccc3)o2)cc1 | > 100 | > 4 | 25 | – | – | – | –
3 | O=C(O)Cc1ccccc1Nc1c(Cl)cccc1Cl [DICLOFENAC] | – | – | – | 110 | – | – | –
4 | c1ccc(-c2nnc(-c3cn(-c4ccccc4)nc3-c3ccccc3)o2)cc1 | > 100 | > 67 | 1.5 | 125 | – | – | –
5 | O=[N+]([O-])c1ccc(-c2nn(-c3ccccc3)cc2-c2nnc(-c3ccccc3)o2)cc1 | > 100 | > 222 | 0.31 | 74.3 | 67.3 | Non-toxic | –
6 | COc1ccc(-c2nn(-c3ccccc3)cc2-c2nnc(-c3ccccc3)o2)cc1 | > 100 | > 1 | > 100 | – | – | – | –
7 | Brc1ccc(-c2nn(-c3ccccc3)cc2-c2nnc(-c3ccncc3)o2)cc1 | > 100 | > 2.6 | 39 | – | – | – | –
8 | O=[N+]([O-])c1ccc(-c2nn(-c3ccccc3)cc2-c2nnc(-c3ccncc3)o2)cc1 | > 100 | > 200 | 0.5 | 72.6 | – | – | –
9 | Cc1ccc(-c2cc(C(F)(F)F)nn2-c2ccc(S(N)(=O)=O)cc2)cc1 [CELECOXIB] | – | – | – | 81.7 | – | – | –
10 | Cc1ccc(-c2nn(-c3ccccc3)cc2-c2nnc(-c3ccncc3)o2)cc1 | > 100 | > 1.9 | 53 | – | – | – | –
11 | c1ccc(-c2nn(-c3ccccc3)cc2-c2nnc(-c3ccncc3)o2)cc1 | > 100 | > 9 | 11.1 | – | – | – | –
12 | COc1ccc(-c2nn(-c3ccccc3)cc2-c2nnc(-c3ccncc3)o2)cc1 | > 100 | > 2.4 | 42 | – | – | – | –
13 | CC(=O)Oc1ccccc1C(=O)O [ASPIRIN] | – | – | – | – | – | Toxic | 72.2

The next lines start with results.

Row | IC50 [1] [µM] | Ratio IC50 [2] | IC50 [3] [µM] | SMILES | ED50 (Rattus norvegicus [4]) [mg/kg] | inhibition in vivo at 200 mg/kg (Mus musculus [5]) [%] | Activity (Rattus norvegicus [6]) | inhibition in vivo at 100 mg/kg (Mus musculus [7]) [%]
14 | > 100 | > 18.2 | 5.5 | Fc1ccc(-c2nn(-c3ccccc3)cc2-c2nnc(-c3ccc(Cl)cc3)o2)cc1 | 182 | – | – | –
15 | > 100 | > 21 | 4.7 | Clc1ccc(-c2nn(-c3ccccc3)cc2-c2nnc(-c3ccccc3)o2)cc1 | 171 | – | – | –
16 | > 100 | > 1.7 | 58 | Cc1ccc(-c2nn(-c3ccccc3)cc2-c2nnc(-c3ccc(Cl)cc3)o2)cc1 | – | – | – | –
17 | > 100 | > 23 | 4.4 | Clc1ccc(-c2nn(-c3ccccc3)cc2-c2nnc(-c3ccncc3)o2)cc1 | 167 | – | – | –
18 | > 100 | > 15.4 | 6.5 | Fc1ccc(-c2nn(-c3ccccc3)cc2-c2nnc(-c3ccccc3)o2)cc1 | 175 | – | – | –
19 | > 100 | > 1.5 | 67 | COc1ccc(-c2nn(-c3ccccc3)cc2-c2nnc(-c3ccc(Cl)cc3)o2)cc1 | – | – | – | –
20 | > 100 | > 43 | 2.3 | Fc1ccc(-c2nn(-c3ccccc3)cc2-c2nnc(-c3ccncc3)o2)cc1 | 123 | – | – | –
21 | > 100 | > 11.5 | 8.7 | Clc1ccc(-c2nnc(-c3cn(-c4ccccc4)nc3-c3ccc(Cl)cc3)o2)cc1 | 199 | – | – | –
22 | > 100 | > 83.3 | 1.2 | O=[N+]([O-])c1ccc(-c2nn(-c3ccccc3)cc2-c2nnc(-c3ccc(Cl)cc3)o2)cc1 | 167 | – | – | –
23 | > 100 | > 2.6 | 38 | Clc1ccc(-c2nnc(-c3cn(-c4ccccc4)nc3-c3ccccc3)o2)cc1 | – | – | – | –
24 | > 100 | > 2 | 50 | Clc1ccc(-c2nnc(-c3cn(-c4ccccc4)nc3-c3ccc(Br)cc3)o2)cc1 | – | – | – | –
